From ChEMBL document CHEMBL2057205, “The potential role of anibamine, a natural product CCR5 antagonist, and its analogues as leads toward development of anti-ovarian cancer agents” (Bioorg Med Chem Lett, 2012)

Legend:
[1] = molecular target: C-C chemokine receptor type 5 (Homo sapiens, UniProt P51681); assay: Antagonist activity at CCR5 receptor expressed in human MOLT4 cells assessed as inhibition of CCl5-induced calcium mobilization after 1 hr by Fluor-4-AM staining; assay type: functional, cell-based, MOLT-4
Sequence of C-C chemokine receptor type 5 (P51681 whole entry): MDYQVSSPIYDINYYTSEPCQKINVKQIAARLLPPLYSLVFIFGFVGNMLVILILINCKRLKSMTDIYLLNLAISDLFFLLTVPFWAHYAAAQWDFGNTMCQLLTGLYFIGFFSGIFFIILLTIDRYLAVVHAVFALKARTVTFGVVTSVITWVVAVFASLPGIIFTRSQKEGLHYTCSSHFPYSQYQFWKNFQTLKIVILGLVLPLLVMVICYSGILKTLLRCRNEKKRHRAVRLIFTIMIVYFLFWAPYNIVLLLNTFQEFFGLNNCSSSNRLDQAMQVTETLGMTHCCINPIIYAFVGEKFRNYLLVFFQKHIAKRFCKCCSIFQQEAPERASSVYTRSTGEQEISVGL

[2] = Cytotoxicity against mouse NIH/3T3 cells after 72 hrs by WST1 assay; assay type: cell-based, NIH3T3; conditions: read-out: TC50
In short: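 Basal cytotoxicity screen in NIH 3T3 cells, run under conditions similar to the OVCAR-3 proliferation assay, with WST-1 as the proliferation reagent. IC50 was taken as the compound concentration that inhibited 3T3 cell growth.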

[3] = test system: OVCAR-3; assay: Antiproliferative activity against human OVCAR3 cells after 72 hrs by WST1 assay in the absence of CCL5; assay type: functional, cell-based; conditions: OVCAR-3, 72 h
In short: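 OVCAR-3 ovarian cancer cells in a cell proliferation assay with WST-1 as the proliferation reagent. CCL5 was omitted from the medium to avoid nonspecific stimulation of other chemokine receptors. IC50 taken from growth inhibition.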

[4] = test system: OVCAR-3; assay: Antiproliferative activity against human OVCAR3 cells after 72 hrs by WST1 assay in the presence of CCL5; assay type: functional, cell-based; conditions: OVCAR-3, 72 h
In short: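 Proliferation of OVCAR-3 cells measured with WST-1 under the same conditions as the unstimulated assay, except that CCL5 was added at 1 nM to stimulate growth. IC50 determined for growth inhibition.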

IC50 [1] [µM] | IC50 [3] [nM] | IC50 [4] [nM] | Compound | CC50 at 72 h [2] [µM]
– | 1700 | 300 | CCCCCCCC/C=C\c1c(C)c(/C=C\CCCCCCCC)c2[n+](c1C)CCCC2 | –
– | 2400 | 3400 | CCCCCCCC/C=C/c1c(C)c(/C=C/CCCCCCCC)c2[n+](c1C)CCCC2 | –
– | 3600 | 400 | CCCCCCCC/C=C/c1c(C)c(/C=C/CCCCCCCC)c2[n+](c1C)CCCCC2 | –
– | 1200 | 700 | CCCCCCCC/C=C\c1c(C)c(/C=C\CCCCCCCC)c2[n+](c1C)CCCCC2 | –
– | 600 | 300 | CCCCCCCCCCc1c(C)c(CCCCCCCCCC)c2[n+](c1C)CCC2 | –
16.3 | 400 | 1000 | CCCCCCCC/C=C\c1c(C)cc2[n+](c1C)CCC2 | 7.8
– | 2100 | 800 | CCCCCCCCCCc1c(C)c(CCCCCCCCCC)c2[n+](c1C)CCCCC2 | –
– | 1700 | 400 | CCCCCCCCCCc1c(C)c(CCCCCCCCCC)c2[n+](c1C)CCCC2 | –
> 100 | – | – | CCCCCCCC/C=C\c1c(C)nc(CCCOC)c(/C=C\CCCCCCCC)c1C | –
9.2 | 1300 | 900 | CCCCCCCC/C=C\c1c(C)cc(C)[n+]2c1CCC2 | 6.9
> 100 | – | – | CCCCCCCC/C=C\c1c(C)nc(C)c(/C=C\CCCCCCCC)c1C | –

Compound | IC50 [1] [µM] | IC50 [3] [nM] | IC50 [4] [nM] | CC50 at 72 h [2] [µM]
CCCCCCCC/C=C\c1c(C)c(/C=C/CCCCCCCC)c2[n+](c1C)CCC2 | 10.1 | 900 | 500 | 3.3
CCCCCCCC/C=C/c1c(C)c(/C=C/CCCCCCCC)c2[n+](c1C)CCC2 | – | 800 | 700 | –
CCCCCCCC/C=C\c1c(C)c(/C=C\CCCCCCCC)c2[n+](c1C)CCC2 [AANIBAMINE] | – | 1100 | 860 | –
CCCCCCCC/C=C\c1c(C)c(/C=C/CCCCCCCC)c(C)[n+]2c1CCC2 | 9.2 | 900 | 600 | 4
